Results gathered from unrelated publications.
Lines come from different studies, so protocols differ. pKi: −log10 of the molar value.
SLC6A3: Sodium-dependent dopamine transporter (SLC6A3, Homo sapiens, UniProt Q01959)
CA12: Carbonic anhydrase 12 (CA12, Homo sapiens, UniProt O43570)

SMILES	target	assay	conditions	pKi
COc1cc2c(cc1OC)CN(CCc1ccc(NC(=O)c3cccc4c(=O)c5cccc(OC)c5[nH]c34)cc1)CC2	D(3) dopamine receptor (DRD3, Homo sapiens, UniProt P35462)	cell-free assay	–	7.11
COC(=O)[C@H]1[C@@H](c2ccc(Cl)c(Cl)c2)C[C@@H]2CC[C@H]1N2CCCOCc1ccc2cc3ccccc3cc2c1	SLC6A3	ligand displacement, radioligand	pH 7.4, cell membranes	6.69
CCCCC1CNC2CCc3ccc(OC)cc3C12 (racemic)	SLC6A3	ligand displacement, radioligand	–	< 5.00
O=C(Nc1ccc2c(c1)C=CCP(=O)(O)O2)c1ccc(I)cc1	CA12	enzyme activity, inhibitor, stopped-flow	–	7.24
COC(=O)[C@H]1[C@@H](c2ccc(Cl)cc2)C[C@@H]2CC[C@H]1N2CCCCCCCCCc1c2ccccc2cc2ccccc12	SLC6A3	ligand displacement, radioligand	pH 7.4	7.62
Cc1c(Cl)c(=O)oc2cc(OCCCC[Se]C#N)ccc12	CA12	enzyme activity, inhibitor, stopped-flow	–	7.15
CCOP1(=O)CC=Cc2cc(N)ccc2O1 (stereo not drawn)	CA12	enzyme activity, inhibitor, stopped-flow	–	7.78
Cc1cc(=O)oc2cc(OCCCC[Se]C#N)ccc12	CA12	enzyme activity, inhibitor, stopped-flow	–	7.29
COc1ccc(NC(=O)Nc2ccc3c(c2)C=CCP(=O)(O)O3)cc1	CA12	enzyme activity, inhibitor, stopped-flow	–	< 5.00
